Measured values published in ChEMBL document CHEMBL2331347, “Biselectivity of isoDGR peptides for fibronectin binding integrin subtypes α5β1 and αvβ6: conformational control through flanking amino acids” (J Med Chem, 2013).

Experiments:
[1] = target: Integrin alpha-V/beta-3 (Homo sapiens, UniProt P05106+P06756); test: Inhibition of vitronectin binding to Integrin alphaVbeta3 receptor (unknown origin) by competitive ELISA; format: protein-complex assay
[2] = target: Integrin alpha-V/beta-5 (Homo sapiens, UniProt P06756+P18084); test: Inhibition of vitronectin binding to Integrin alphaVbeta5 receptor (unknown origin) by competitive ELISA; format: protein-complex assay
[3] = target: Integrin alpha-V/beta-6 (Homo sapiens, UniProt P06756+P18564); test: Inhibition of latency-associated peptide binding to Integrin alphaVbeta6 receptor (unknown origin) by competitive ELISA; format: protein-complex assay
Method in brief: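 LAP coated at 0.4 μg/mL; soluble αvβ6 at 0.25 μg/mL final, mixed with serially diluted inhibitor. Bound integrin detected with anti-human αv antibody (1:500), then peroxidase secondary antibody (2.0 μg/mL), A450. Blocking, washing and curve analysis as for the α5β1 ELISA; IC50 from the inflection point.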

[4] = target: Integrin alpha-IIb/beta-3 (Homo sapiens, UniProt P05106+P08514); test: Inhibition of fibrinogen binding to Integrin alpha2bbeta3 receptor (unknown origin) by competitive ELISA; format: protein-complex assay
[5] = target: Integrin alpha-5/beta-1 (Homo sapiens, UniProt P05556+P08648); test: Inhibition of fibronectin binding to human Integrin alpha5beta1 receptor by competitive ELISA; format: protein-complex assay
Method in brief: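 Plates coated overnight at 4 °C with 0.5 μg/mL fibronectin at pH 9.6, then blocked with 1% BSA in Tris buffer containing Ca, Mg and Mn. Soluble human α5β1 (1.0 μg/mL final) and inhibitor (0.00013−10 μM final) incubated 1 h at RT. Bound integrin detected with anti-CD49e and peroxidase secondary antibody, A450. Duplicates; IC50 taken as the inflection point of the inhibition curve.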

[6] = Induction of focal adhesions formation in rat REF52 cells plated on 68 nm nanopatterned surfaces assessed as focal adhesion area width after 4 hrs post cells plating by immunofluorescence microscopy; format: functional
Method in brief: (§1)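 REF52 rat embryonic fibroblasts (grown in DMEM with 10% FBS, 37 °C, 5% CO2) trypsinized and plated at 150 cells/mm2 in DMEM with 1% FBS on passivated gold nanopatterns (68 ± 9 nm spacing) functionalized with 25 μM peptide for 1 h. Fixed after 4 or 24 h, immunostained for paxillin, with phalloidin for actin and DAPI for nuclei, imaged at 63×.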

[7] = Induction of focal adhesions formation in rat REF52 cells plated on 68 nm nanopatterned surfaces assessed as axial ratio after 4 hrs post cells plating by immunofluorescence microscopy; format: functional; method in brief: as §1
[8] = Induction of focal adhesions formation in rat REF52 cells plated on 68 nm nanopatterned surfaces assessed as focal adhesion total area/cell area ratio after 24 hrs post cells plating by immunofluorescence microscopy; format: functional; method in brief: as §1
[9] = Induction of focal adhesions formation in rat REF52 cells plated on 68 nm nanopatterned surfaces assessed as focal adhesion area after 4 hrs post cells plating by immunofluorescence microscopy; format: functional; method in brief: as §1
[10] = Induction of focal adhesions formation in rat REF52 cells plated on 68 nm nanopatterned surfaces assessed as focal adhesion total area/cell area ratio after 4 hrs post cells plating by immunofluorescence microscopy; format: functional; method in brief: as §1
[11] = Induction of focal adhesions formation in rat REF52 cells plated on 68 nm nanopatterned surfaces assessed as focal adhesion area length after 24 hrs post cells plating by immunofluorescence microscopy; format: functional; method in brief: as §1
[12] = Induction of focal adhesions formation in rat REF52 cells plated on 68 nm nanopatterned surfaces assessed as axial ratio after 24 hrs post cells plating by immunofluorescence microscopy; format: functional; method in brief: as §1
[13] = Induction of focal adhesions formation in rat REF52 cells plated on 68 nm nanopatterned surfaces assessed as focal adhesion area after 24 hrs post cells plating by immunofluorescence microscopy; format: functional; method in brief: as §1
[14] = Induction of focal adhesions formation in rat REF52 cells plated on 68 nm nanopatterned surfaces assessed as focal adhesion area width after 24 hrs post cells plating by immunofluorescence microscopy; format: functional; method in brief: as §1
[15] = Induction of focal adhesions formation in rat REF52 cells plated on 68 nm nanopatterned surfaces assessed as focal adhesion area length after 4 hrs post cells plating by immunofluorescence microscopy; format: functional; method in brief: as §1

Structure (SMILES)	IC50 [1]	IC50 [2]	IC50 [3]	IC50 [4]	IC50 [5]	also measured
Cc1ccnc(NCCCC(=O)NCC(=O)NC(CC(=O)O)c2ccc(-c3cccc4ccccc34)cc2)c1 (stereo unspecified)	> 10000 nM	> 10000 nM	4 nM	> 10000 nM	2810 nM	–
NC(N)=NCCC[C@@H]1NC(=O)CNC(=O)C[C@@H](C(=O)O)NC(=O)[C@@H](c2ccccc2)NC(=O)[C@H](Cc2ccc(O)cc2)NC1=O	> 10000 nM	–	–	–	39 nM	–
CC(C)[C@H]1NC(=O)[C@H](CCCN=C(N)N)NC(=O)CNC(=O)C[C@@H](C(=O)O)NC(=O)[C@@H](c2ccccc2)NC1=O	> 10000 nM	–	–	–	7.3 nM	–
N=C(N)NCCC[C@@H]1NC(=O)[C@H](CCCCN)NC(=O)[C@@H](Cc2ccccc2)NC(=O)[C@H](CC(=O)O)NC(=O)CNC1=O	–	310 nM	68 nM	> 10000 nM	133 nM	–
N=C(N)NCCC[C@@H]1NC(=O)[C@H](CCCCNC(=O)CCSCCOCCOCCOCCOCCOCCOCCO)NC(=O)[C@@H](Cc2ccccc2)NC(=O)[C@H](CC(=O)O)NC(=O)CNC1=O	13.6 nM	–	–	–	197 nM	Activity [6]: 1.25 um; Ratio [7]: 3.24; Ratio [8]: 0.076; Activity [9]: 3.4 um2; Ratio [10]: 0.093; Activity [11]: 4.17 um; Ratio [12]: 3.42; Activity [13]: 4.12 um2; Activity [14]: 1.31 um; Activity [15]: 3.78 um
NC(N)=NCCC[C@@H]1NC(=O)CNC(=O)C[C@@H](C(=O)O)NC(=O)[C@@H](c2ccccc2)NC(=O)[C@H](CCC(=O)O)NC1=O	3870 nM	–	–	–	92 nM	–
N=C(N)NCCC[C@@H]1NC(=O)CNC(=O)C[C@@H](C(=O)O)NC(=O)[C@@H](c2ccccc2)NC(=O)[C@@H](CCCCNC(=O)CCSCCOCCOCCOCCOCCOCCOCCO)NC1=O	> 10000 nM	–	–	–	27 nM	Activity [6]: 0.51 um; Ratio [7]: 6.01; Ratio [8]: 0.079; Activity [9]: 1.24 um2; Ratio [10]: 0.07; Activity [11]: 3.94 um; Ratio [12]: 4.68; Activity [13]: 2.61 um2; Activity [14]: 0.9 um; Activity [15]: 2.92 um
NC(N)=NCCC[C@@H]1NC(=O)CNC(=O)C[C@@H](C(=O)O)NC(=O)[C@@H](c2ccccc2)NC(=O)[C@@H](Cc2c[nH]c3ccccc23)NC1=O	> 10000 nM	> 10000 nM	92 nM	> 10000 nM	5.5 nM	–
NC(N)=NCCC[C@@H]1NC(=O)CNC(=O)C[C@@H](C(=O)O)NC(=O)[C@@H](c2ccccc2)NC(=O)[C@@H](Cc2ccc(O)cc2)NC1=O	> 10000 nM	–	–	–	8.7 nM	–
NC(N)=NCCC[C@@H]1NC(=O)CNC(=O)C[C@@H](C(=O)O)NC(=O)[C@@H](c2ccccc2)NC(=O)[C@@H](CCC(=O)O)NC1=O	> 10000 nM	–	–	–	11 nM	–
N=C(N)NCCC[C@@H]1NC(=O)CNC(=O)C[C@@H](C(=O)O)NC(=O)[C@@H](c2ccccc2)NC(=O)[C@@H](CCCCN)NC1=O	> 10000 nM	> 10000 nM	19 nM	> 10000 nM	8.7 nM	–
N=C(N)NCCC[C@@H]1NC(=O)CNC(=O)C[C@@H](C(=O)O)NC(=O)[C@@H](c2ccccc2)NC(=O)CNC1=O	> 1000 nM	> 10000 nM	106 nM	> 10000 nM	19 nM	–
N=C(N)NCCC[C@@H]1NC(=O)CNC(=O)C[C@@H](C(=O)O)NC(=O)[C@@H](c2ccccc2)NC(=O)[C@H]2CCCN2C1=O	> 10000 nM	–	–	–	7 nM	–
NC(N)=NCCC[C@@H]1NC(=O)CNC(=O)C[C@@H](C(=O)O)NC(=O)[C@@H](c2ccccc2)NC(=O)[C@@H]2CCCN2C1=O	675 nM	–	–	–	111 nM	–
NC(N)=NCCC[C@@H]1NC(=O)CNC(=O)C[C@@H](C(=O)O)NC(=O)[C@@H](c2ccccc2)NC(=O)[C@H](Cc2c[nH]c3ccccc23)NC1=O	> 10000 nM	–	–	–	72 nM	–
NCCCC[C@@H]1NC(=O)[C@H](CCCN=C(N)N)NC(=O)CNC(=O)C[C@@H](C(=O)O)NC(=O)[C@@H](c2ccccc2)NC1=O	516 nM	> 10000 nM	140 nM	> 10000 nM	94 nM	–
CC(C)[C@@H]1NC(=O)[C@H](CCCN=C(N)N)NC(=O)CNC(=O)C[C@@H](C(=O)O)NC(=O)[C@@H](c2ccccc2)NC1=O	576 nM	–	–	–	115 nM	–
